We go through five molecules from ChEMBL document CHEMBL2321660, “Synthesis, characterization, and photoinduced antibacterial activity of porphyrin-type photosensitizers conjugated to the antimicrobial peptide apidaecin 1b” (J Med Chem, 2013).

For series [1], the system named is Escherichia coli. Put plainly: Antibacterial activity against Escherichia coli ATCC 25922 assessed as cell death after 60 mins in dark followed by blue light illumination. It is filed as functional, organism-based. The method in brief: (§1)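 Dark incubation with PS at rt, then illumination either directly or after three PBS washes (10000g, 5 min). Survival by 10-fold serial dilution, duplicate plating on BHI agar, overnight colony count at 37 °C; dark, light-only and peptide-only controls.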

For series [2], the system named is Escherichia coli. Put plainly: Antibacterial activity against Escherichia coli ATCC 25922 assessed as cell death at 10 uM incubated for 60 mins in dark followed by blue light illumination post compound washout. It is filed as functional, organism-based. A digest of the protocol:
as §1

Series [3] concerns Escherichia coli. Briefly: Antibacterial activity against Escherichia coli ATCC 25922 assessed as cell death at 1.5 to 15 uM incubated for 60 mins in dark followed by blue light illumination post compound washout. The series is classed as functional, organism-based. The method in brief:
as §1

In series [4] the test system is Escherichia coli. Briefly: Antibacterial activity against Escherichia coli ATCC 25922 assessed as cell death at 10 uM incubated for 15 to 120 mins in dark followed by blue light illumination. The series is classed as functional, organism-based. The method in brief: as §1
Series [5] relates to Staphylococcus aureus. Briefly: Antibacterial activity against methicillin-resistant Staphylococcus aureus ATCC BAA-44 assessed as cell death at 0.5 uM incubated for 60 mins in dark followed by blue light illumination post compound washout. The series is classed as functional, organism-based. The method in brief:
(§2)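 Overnight BHI-grown stationary-phase bacteria in PBS pH 7.3 at ~2 × 10⁷ cells/mL, dark-incubated with PS at rt. Then centrifuged at 10000g for 5 min and washed three times in PBS before blue light (390−460 nm, 15.2 mW/cm², 13.5 J/cm²). Survival measured as cfu from serial dilutions plated in duplicate on BHI agar.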

Series [6] has as its system Escherichia coli. Briefly: Drug uptake in Escherichia coli ATCC 25922 at 5 uM incubated for 60 mins in dark followed by flow cytometry. The conditions noted are these: in vivo, 1 h. It is filed as ADME, organism-based. A digest of the protocol:
(§3)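 Bacterial suspensions treated as for photoinactivation (5 μM, 60 min dark incubation at rt, either unwashed or washed three times with PBS) and then analysed for cell-associated red fluorescence by flow cytometry instead of being illuminated.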

The test system of series [7] is Escherichia coli. Briefly: Antibacterial activity against Escherichia coli ATCC 25922 assessed as cell death at 10 uM incubated for 15 to 120 mins in dark followed by blue light illumination post compound washout. The series is classed as functional, organism-based. The method in brief: as §1
The subject of series [8] is Staphylococcus aureus. Put plainly: Antibacterial activity against methicillin-resistant Staphylococcus aureus ATCC BAA-44 assessed as cell death at 0.5 uM incubated for 15 to 120 mins in dark followed by blue light illumination post compound washout. The series is classed as functional, organism-based. The method in brief:
as §2

The subject of series [9] is Escherichia coli. Briefly: Antibacterial activity against Escherichia coli ATCC 25922 assessed as cell death at 15 uM incubated for 60 mins in dark followed by blue light illumination relative to control. It is filed as functional. The method in brief:
(§4)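 Stationary-phase bacteria grown overnight in BHI at 37 °C, washed twice and resuspended in PBS pH 7.3 at ~2 × 10⁷ cells/mL. Dark incubation with PS at rt, unbound PS left in. Blue light (390−460 nm) at 15.2 mW/cm², 13.5 J/cm². Survivors counted as cfu from serial 10-fold dilutions plated in duplicate on BHI agar, 37 °C overnight. Dark, light-only and untreated controls.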

Series [10] relates to Staphylococcus aureus. Briefly: Antibacterial activity against methicillin-resistant Staphylococcus aureus ATCC BAA-44 assessed as log reduction in cell survival at 0.5 uM incubated for 60 mins in dark followed by blue light illumination. The series is classed as functional. The method in brief: as §4
Series [11] relates to Staphylococcus aureus. Put plainly: Drug uptake in methicillin-resistant Staphylococcus aureus ATCC BAA-44 at 1.5 uM incubated for 60 mins in dark followed by flow cytometry. It is filed as ADME, organism-based. The conditions noted are these: in vivo, 1 h. A digest of the protocol:
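Cells treated as for photoinactivation: 60 min dark incubation with PS, unwashed or after three PBS washings. Analysed by flow cytometry for cell-associated red fluorescence instead of being illuminated.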
For orientation: A flow cytometer gives signals particle by particle.

In series [12] the test system is Staphylococcus aureus. Put plainly: Antibacterial activity against methicillin-resistant Staphylococcus aureus ATCC BAA-44 assessed as cell death at 0.5 uM incubated for 15 to 120 mins in dark followed by blue light illumination. It is filed as functional, organism-based. A digest of the protocol: as §4
Series [13] concerns Staphylococcus aureus. Briefly: Antibacterial activity against methicillin-resistant Staphylococcus aureus ATCC BAA-44 assessed as cell death at 50 to 500 nM incubated for 60 mins in dark followed by blue light illumination. The series is classed as functional, organism-based. The method in brief: as §4
In series [14] the test system is Staphylococcus aureus. Briefly: Antibacterial activity against methicillin-resistant Staphylococcus aureus ATCC BAA-44 assessed as cell death at 10 nM incubated for 15 to 120 mins in dark followed by blue light illumination post compound washout. The series is classed as functional, organism-based. The method in brief:
as §2

The subject of series [15] is Staphylococcus aureus. Put plainly: Antibacterial activity against methicillin-resistant Staphylococcus aureus ATCC BAA-44 assessed as cell death at 0.5 uM incubated for 60 mins in dark followed by blue light illumination. It is filed as functional, organism-based. The method in brief:
as §4

The test system of series [16] is Escherichia coli. Briefly: Drug uptake in Escherichia coli ATCC 25922 at 5 uM incubated for 60 mins in dark followed by flow cytometry post compound washout. The series is classed as ADME, organism-based. The conditions noted are these: in vivo, 1 h. The method in brief:
as §3

Series [17] deals with Staphylococcus aureus. Put plainly: Antibacterial activity against methicillin-resistant Staphylococcus aureus ATCC BAA-44 assessed as cell death at 50 to 500 nM incubated for 60 mins in dark followed by blue light illumination post compound washout. It is filed as functional, organism-based. A digest of the protocol:
as §2

Series [18] has as its system Staphylococcus aureus. Briefly: Antibacterial activity against methicillin-resistant Staphylococcus aureus ATCC BAA-44 assessed as cell death at 10 nM incubated for 15 to 120 mins in dark followed by blue light illumination. The series is classed as functional, organism-based. The method in brief: as §4
Series [19] relates to Escherichia coli. Put plainly: Antibacterial activity against Escherichia coli ATCC 25922 assessed as log reduction at 10 uM incubated for 60 mins in dark followed by blue light illumination post compound washout relative to control. The series is classed as functional, organism-based. A digest of the protocol: as §2
Series [20] relates to Escherichia coli. Put plainly: Antibacterial activity against Escherichia coli ATCC 25922 assessed as cell death at 5 to 10 uM incubated for 60 mins in dark followed by blue light illumination. It is filed as functional, organism-based. A digest of the protocol: as §4
The subject of series [21] is Escherichia coli. Briefly: Antibacterial activity against Escherichia coli ATCC 25922 assessed as cell death at 5 uM incubated for 15 to 120 mins in dark followed by blue light illumination post compound washout. The series is classed as functional, organism-based. The method in brief: as §2
Series [22] has as its system Escherichia coli. Briefly: Antibacterial activity against Escherichia coli ATCC 25922 assessed as cell death at 5 uM incubated for 15 to 120 mins in dark followed by blue light illumination. The series is classed as functional, organism-based. The method in brief: as §4
The test system of series [23] is Staphylococcus aureus. Put plainly: Antibacterial activity against methicillin-resistant Staphylococcus aureus ATCC BAA-44 assessed as cell death at 10 uM incubated for 15 to 120 mins in dark followed by red light illumination post compound washout. The series is classed as functional, organism-based. A digest of the protocol:
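After dark incubation with PS in PBS at rt, cells pelleted at 10000g for 5 min and washed three times with PBS. Red light (600−750 nm, 40 mW/cm², 36 J/cm²). Surviving cfu counted on BHI agar plated in duplicate.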

Series [24] relates to Escherichia coli. Put plainly: Antibacterial activity against Escherichia coli ATCC 25922 assessed as cell death after 60 mins in dark followed by red light illumination. It is filed as functional, organism-based. The method in brief: as §1
The test system of series [25] is Staphylococcus aureus. Briefly: Antibacterial activity against methicillin-resistant Staphylococcus aureus ATCC BAA-44 assessed as cell death at 10 uM incubated for 15 to 120 mins in dark followed by red light illumination. The series is classed as functional, organism-based. The method in brief: (§5)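 Cells incubated with PS in the dark at rt in PBS pH 7.3 (~2 × 10⁷ cells/mL), unbound PS not removed. Red light (600−750 nm) delivered from above at 40 mW/cm², total 36 J/cm². Viability read as cfu after 10-fold serial dilution, duplicate plating on BHI agar, overnight at 37 °C.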

Series [26] deals with Staphylococcus aureus. Briefly: Antibacterial activity against methicillin-resistant Staphylococcus aureus ATCC BAA-44 assessed as cell death at 1.5 to 15 uM incubated for 60 mins in dark followed by red light illumination. It is filed as functional, organism-based. A digest of the protocol:
as §5

Active and inactive are the calls of the source. The rule behind the calls is not given here. Residues, ends and D or L forms follow the SMILES beside them. *: point of attachment. Benzoyl(4-TriPhPorphyrinyl) = O=C(c1ccc(-c2c3nc(c(-c4ccccc4)c4ccc([nH]4)c(-c4ccccc4)c4nc(c(-c5ccccc5)c5ccc2[nH]5)C=C4)C=C3)cc1)*

For `CC[C@H](C)[C@H](NC(=O)[C@H](Cc1ccc(O)cc1)NC(=O)[C@@H](NC(=O)[C@@H]1CCCN1C(=O)[C@H](CCCNC(=N)N)NC(=O)[C@H](CC(N)=O)NC(=O)[C@H](CC(N)=O)NC(=O)CNC(=O)c1ccc(-c2c3nc(c(-c4ccccc4)c4ccc([nH]4)c(-c4ccccc4)c4nc(c(-c5ccccc5)c5ccc2[nH]5)C=C4)C=C3)cc1)C(C)C)C(=O)N1CCC[C@H]1C(=O)N[C@@H](CCC(N)=O)C(=O)N1CCC[C@H]1C(=O)N[C@@H](CCCNC(=N)N)C(=O)N1CCC[C@H]1C(=O)N1CCC[C@H]1C(=O)N[C@@H](Cc1cnc[nH]1)C(=O)N1CCC[C@H]1C(=O)N[C@@H](CCCNC(=N)N)C(=O)N[C@@H](CC(C)C)C(=O)O` ({Benzoyl(4-TriPhPorphyrinyl)}-GNNRPVYIPQPRPPHPRL-OH), the Activity entry in the series with Escherichia coli [1] is “Dose-dependent effect”. Also, the outcome in the series on Escherichia coli [2], with Escherichia coli [3], with Escherichia coli [4], in the series on Staphylococcus aureus [5], with Escherichia coli [7] and with Staphylococcus aureus [8] was Active. Also, the outcome in the series on Staphylococcus aureus [12] was Active. In addition, the Drug uptake entry in the series on Escherichia coli [6] and in the series on Staphylococcus aureus [11] was “Active” throughout. Further, in the series on Escherichia coli [9], the “fold change (FC)” value stood at 4. Also, the FC in the series with Staphylococcus aureus [10] was found to be 3.
As for `CC(C)C[C@H](NC(=O)[C@H](CCCNC(=N)N)NC(=O)[C@@H]1CCCN1C(=O)[C@H](Cc1cnc[nH]1)NC(=O)[C@@H]1CCCN1C(=O)[C@@H]1CCCN1C(=O)[C@H](CCCNC(=N)N)NC(=O)[C@@H]1CCCN1C(=O)CNC(=O)c1ccc(-c2c3nc(c(-c4ccccc4)c4ccc([nH]4)c(-c4ccccc4)c4nc(c(-c5ccccc5)c5ccc2[nH]5)C=C4)C=C3)cc1)C(=O)O` ({Benzoyl(4-TriPhPorphyrinyl)}-GPRPPHPRL-OH), the Activity result in the series with Escherichia coli [1] was “Dose-dependent effect”. For the same molecule, the result in the series on Escherichia coli [3], with Escherichia coli [4], with Staphylococcus aureus [5], with Escherichia coli [7], with Staphylococcus aureus [8] and with Staphylococcus aureus [12] was Active. The Drug uptake result in the series on Escherichia coli [6] and in the series with Staphylococcus aureus [11] was “Active” in each case. For the same molecule, the “fold change (FC)” value in the series on Escherichia coli [9] amounted to 4. The FC in the series with Staphylococcus aureus [10] is recorded as 3.
For `O=C(O)c1ccc(-c2c3nc(c(-c4ccccc4)c4ccc([nH]4)c(-c4ccccc4)c4nc(c(-c5ccccc5)c5ccc2[nH]5)C=C4)C=C3)cc1`, the outcome in the series with Escherichia coli [1] was inactive. In addition, the outcome in the series with Staphylococcus aureus [13], in the series on Staphylococcus aureus [14], with Staphylococcus aureus [15], in the series with Staphylococcus aureus [17] and with Staphylococcus aureus [18] was Active. Also, the figures for the Drug uptake result with Escherichia coli [6], in the series on Staphylococcus aureus [11] and in the series on Escherichia coli [16] were “Not Active”, “Active” and “Not Active”, respectively.
For the molecule `C[n+]1ccc(-c2c3nc(c(-c4cc[n+](C)cc4)c4ccc([nH]4)c(-c4ccc(C(=O)O)cc4)c4ccc([nH]4)c(-c4cc[n+](C)cc4)c4nc2C=C4)C=C3)cc1`, in the series on Escherichia coli [1], the Activity result is “Dose-dependent effect”. In addition, the outcome in the series on Staphylococcus aureus [13], in the series on Escherichia coli [3], with Escherichia coli [20], in the series with Escherichia coli [21], in the series on Staphylococcus aureus [8] and in the series with Staphylococcus aureus [15] was Active. Moreover, the result in the series with Escherichia coli [22] and with Staphylococcus aureus [12] was Active. The outcome in the series with Escherichia coli [19] and with Staphylococcus aureus [17] was inactive. Further, the Drug uptake result in the series on Escherichia coli [6] and with Staphylococcus aureus [11] was “Not Active” in each case.
Turning to `COC(=O)CCCC(=O)Nc1cc2[nH]c(cc2-c2ccccc2)c2nc(ccc3[nH]c(cc3-c3ccccc3)c3nc1C(c1ccccc1)=C3)C(c1ccccc1)=C2`, the outcome in the series with Staphylococcus aureus [23], in the series with Staphylococcus aureus [25] and in the series with Staphylococcus aureus [26] was Active. In addition, the outcome in the series with Escherichia coli [24] was inactive.
